The source of these data is ChEMBL document CHEMBL1146132, “Synthesis and activity of small molecule GPR40 agonists” (Bioorg Med Chem Lett, 2006).

The target of assay [1] is T1, Free fatty acid receptor 1 (Homo sapiens, UniProt O14842). The assay can be described thus: Agonist potency at human GPR40 expressed in CHO cells relative to standard by luciferase reporter gene assay. The format is functional, cell-based. (In general: A reporter such as luciferase makes a cellular process visible.)
Assay [2] deals with T1, Free fatty acid receptor 1. The assay can be described thus: Agonist potency at human GPR40 expressed in CHO cells. The format is functional, cell-based. In short, it runs like this: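 Ten-point dose–response in CHO cells stably expressing human GPR40. Receptor activation was read out by a Gal4/Elk1/luciferase reporter gene. Potency was taken from the curve and reported as pEC50.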

Molecules are shown by their SMILES. pEC50: −log10 of the molar value. Bounds are passed on as bounds.

By pEC50 is commonly meant the EC50 on a negative log10 scale, so that one unit is a factor of ten. Lower therefore signals a high EC50.

T1 sequence (O14842 whole entry, the tested form may be a part): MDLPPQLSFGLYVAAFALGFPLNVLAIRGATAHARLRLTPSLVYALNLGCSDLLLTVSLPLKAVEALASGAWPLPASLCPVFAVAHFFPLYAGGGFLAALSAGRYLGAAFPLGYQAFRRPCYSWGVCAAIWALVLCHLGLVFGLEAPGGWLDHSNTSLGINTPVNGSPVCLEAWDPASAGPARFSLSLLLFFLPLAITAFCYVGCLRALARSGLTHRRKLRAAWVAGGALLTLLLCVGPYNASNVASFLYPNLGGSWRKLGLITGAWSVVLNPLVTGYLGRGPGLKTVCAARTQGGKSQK

`CC(C)NC(=O)CCc1ccc(NCc2cccc(Oc3ccccc3)c2)cc1`: in assay [1], the %max was 66%. The pEC50 in assay [2] was 7.40.

In turn, `CNC(=O)CCc1ccc(NCc2cccc(Oc3ccccc3)c2)cc1` yielded a %max in assay [1] of 67%. The molecule also showed a pEC50 in assay [2] of 7.31. For `Cc1nc(-c2ccc(C(F)(F)F)cc2)sc1CNc1ccc([C@H]2C[C@@H]2C(N)=O)cc1` the same measures were 80% and 8.35. For `Cc1nc(-c2ccc(C(F)(F)F)cc2)sc1CNc1ccc(CCC(=O)NC(C)C)cc1` the same measures were 84% and 7.00. The like results for `Cc1nc(-c2ccc(C(F)(F)F)cc2)sc1CNc1ccc([C@H]2C[C@@H]2C(=O)NC2CCNC2)cc1` (some centres not stated) were, in that order, 52% and 6.69.

In turn, `CC(Cc1ccc(NCc2cccc(Oc3ccccc3)c2)cc1)C(=O)O` (configuration not stated) had a %max in assay [1] of 70%. This molecule also had a pEC50 in assay [2] of 7.00. For `CC(C)NC(=O)[C@H]1C[C@@H]1c1ccc(NCc2cccc(Oc3ccccc3)c2)cc1` the same measures were 62% and 7.90. The like results for `Cc1nc(-c2ccc(C(F)(F)F)cc2)sc1CNc1ccc([C@H]2C[C@@H]2C(=O)N[C@H](C)c2ccccc2)cc1` were, in that order, 42% and 7.27.

In the case of `Cc1nc(-c2ccc(C(F)(F)F)cc2)sc1CNc1ccc([C@H]2C[C@@H]2C(=O)O)cc1` (stereo in doubt; 14B) [listing 1 of 2 here], the pEC50 in assay [2] was 8.31.

In assay [1], `Cc1nc(-c2ccc(C(F)(F)F)cc2)sc1CNc1ccc(CCC(=O)O)cc1` showed a %max of 108%. In assay [2], this molecule showed a pEC50 of 7.17. Take `Cc1nc(-c2ccc(C(F)(F)F)cc2)sc1CNc1ccc([C@H]2C[C@@H]2C(=O)O)cc1` (stereo in doubt; 10B) [listing 1 of 2 here]: the %max in assay [1] is 81%.

Molecule `Cc1nc(-c2ccc(C(F)(F)F)cc2)sc1CNc1ccc(CC(C)C(=O)O)cc1` (configuration not stated) returned a %max in assay [1] of 100%. In addition, the pEC50 in assay [2] was 6.45. For `Cc1nc(-c2ccc(C(F)(F)F)cc2)sc1CNc1ccc([C@H]2C[C@@H]2C(=O)N(C)C)cc1` the same measures were 49% and 7.18.

In assay [1], `O=C(O)[C@H]1C[C@@H]1c1ccc(NCc2cccc(Oc3ccccc3)c2)cc1` (stereo in doubt; 14A) [listing 1 of 2 here] registered a %max of 88%.

In assay [2], `Cc1nc(-c2ccc(C(F)(F)F)cc2)sc1CNc1ccc([C@H]2C[C@@H]2C(=O)NC(C)C)cc1` (stereo in doubt; 24B) [listing 1 of 2 here] showed a pEC50 of 7.96. In the case of `Cc1nc(-c2ccc(C(F)(F)F)cc2)sc1CNc1ccc([C@H]2C[C@@H]2C(=O)NC2CCC2)cc1`, the %max in assay [1] was determined as 55%. In addition, in assay [2], the pEC50 is 8.04. The like results for `O=C(O)[C@@H]1C[C@H]1c1ccc(NCc2cccc(Oc3ccccc3)c2)cc1` were, in that order, 64% and 6.25. For `Cc1nc(-c2ccc(C(F)(F)F)cc2)sc1CNc1ccc(OCC(=O)O)cc1` the same measures were 100% and 6.54.

Consider `O=C(O)[C@H]1C[C@@H]1c1ccc(NCc2cccc(Oc3ccccc3)c2)cc1` (stereo in doubt; 14A) [listing 2 of 2 here], for which, in assay [2], the pEC50 is 7.91.

For `O=C(O)[C@H]1C[C@@H]1c1ccc(NCc2cccc(Oc3ccccc3)c2)cc1` (stereo in doubt; 10A) [listing 1 of 2 here], the pEC50 in assay [2] is 7.87. The pEC50 values of the last two molecules are within 0.2 log units of each other. `O=C(O)COc1ccc(NCc2cccc(Oc3ccccc3)c2)cc1` gave a %max in assay [1] of 84%. Further, in assay [2], the negative-log EC50 (pEC50) was 5.69. The like results for `Cc1nc(-c2ccc(C(F)(F)F)cc2)sc1CNc1ccc([C@H]2C[C@@H]2C(=O)NO)cc1` were, in that order, 78% and 8.16. The molecule `Cc1nc(-c2ccc(C(F)(F)F)cc2)sc1CNc1ccc(C(C)CC(=O)O)cc1` (configuration not stated) came in with a %max in assay [1] of 109%. The same molecule gave a pEC50 in assay [2] of 7.23. The like results for `Cc1nc(-c2ccc(C(F)(F)F)cc2)sc1CNc1ccc(/C=C/C(=O)O)cc1` were, in that order, 95% and 7.44. For `Cc1nc(-c2ccc(C(F)(F)F)cc2)sc1CNc1ccc([C@H]2C[C@@H]2C(=O)NC(C)C)cc1` (stereo in doubt; 24B) [listing 2 of 2 here], in assay [1], the %max stood at 71%. Molecule `Cc1nc(-c2ccc(C(F)(F)F)cc2)sc1CNc1ccc(C(=O)O)cc1` yielded a %max in assay [1] of 10%. The pEC50 in assay [2] is less than 5.00.

Molecule `NC(=O)CCc1ccc(NCc2cccc(Oc3ccccc3)c2)cc1` came in with a %max in assay [1] of 68%. The pEC50 in assay [2] was 7.29. The like results for `O=C(CCc1ccc(NCc2cccc(Oc3ccccc3)c2)cc1)N1CCCC1` were, in that order, 46% and 6.94.

Molecule `O=C(O)CCCc1ccc(NCc2cccc(Oc3ccccc3)c2)cc1` showed a %max in assay [1] of 59%. Moreover, the pEC50 in assay [2] is 5.95.

`CC(C)(Oc1ccc(NCc2cccc(Oc3ccccc3)c2)cc1)C(=O)O` registered a %max in assay [1] of 14%. Moreover, in assay [2], the pEC50 was less than 5.00. In assay [1], `Cc1nc(-c2ccc(C(F)(F)F)cc2)sc1CNc1ccc([C@@H]2C[C@@H]2C(=O)O)cc1` yielded a %max of 68%. For the same molecule, the pEC50 in assay [2] was 6.52. For `Cc1nc(-c2ccc(C(F)(F)F)cc2)sc1CNc1ccc(CCC(N)=O)cc1` the same measures were 88% and 7.89. For `O=C(O)Cc1ccc(NCc2cccc(Oc3ccccc3)c2)cc1` the same measures were 36% and less than 5.00. For the molecule `CN(C)C(=O)CCc1ccc(NCc2cccc(Oc3ccccc3)c2)cc1`, the %max in assay [1] came out at 50%. Further, the pEC50 in assay [2] is 6.76. `Cc1nc(-c2ccc(C(F)(F)F)cc2)sc1CNc1ccc([C@H]2C[C@@H]2C(=O)NC(C)C)cc1` (stereo in doubt; 22B) [listing 1 of 2 here] showed a pEC50 in assay [2] of 7.85. On the same count and under the same terms, next, `Cc1nc(-c2ccc(C(F)(F)F)cc2)sc1CNc1ccc([C@H]2C[C@@H]2C(=O)O)cc1` (stereo in doubt; 10B) [listing 2 of 2 here]: 8.61. Consider `O=C(O)CCc1ccc(NCc2cccc(Oc3ccccc3)c2)cc1` [GW9508], for which the %max in assay [1] amounted to 86%. The molecule also showed a pEC50 in assay [2] of 7.19.

In turn, `O=C(O)c1ccc(NCc2cccc(Oc3ccccc3)c2)cc1` gave a %max in assay [1] of 86%. Besides, the pEC50 in assay [2] was less than 5.00. In assay [1], `Cc1nc(-c2ccc(C(F)(F)F)cc2)sc1CNc1ccc([C@H]2C[C@@H]2C(=O)O)cc1` (stereo in doubt; 14B) [listing 2 of 2 here] came in with a %max of 89%. The same measure, in the same setting: in the case of `Cc1nc(-c2ccc(C(F)(F)F)cc2)sc1CNc1ccc([C@H]2C[C@@H]2C(=O)NC(C)C)cc1` (stereo in doubt; 22B) [listing 2 of 2 here] it was 69%. In turn, `O=C(O)/C=C/c1ccc(NCc2cccc(Oc3ccccc3)c2)cc1` returned a %max in assay [1] of 76%. For the same molecule, the pEC50 in assay [2] was 6.84.

With `Cc1nc(-c2ccc(C(F)(F)F)cc2)sc1CNc1ccc(CC(=O)O)cc1`, in assay [1], the %max came out at 18%. Besides, the pEC50 in assay [2] is less than 5.00. With `O=C(O)CSc1ccc(NCc2cccc(Oc3ccccc3)c2)cc1`, the %max in assay [1] turned out to be 84%. This molecule gave a pEC50 in assay [2] of 6.49. For the molecule `O=C(NO)[C@H]1C[C@@H]1c1ccc(NCc2cccc(Oc3ccccc3)c2)cc1`, in assay [1], the %max was 90%. This molecule also showed a pEC50 in assay [2] of 7.83. The molecule `O=C(O)[C@H]1C[C@@H]1c1ccc(NCc2cccc(Oc3ccccc3)c2)cc1` (stereo in doubt; 10A) [listing 2 of 2 here] yielded a %max in assay [1] of 72%. For `CC(CC(=O)O)c1ccc(NCc2cccc(Oc3ccccc3)c2)cc1` (configuration not stated), in assay [1], the %max was 83%. This molecule also gave a pEC50 in assay [2] of 6.90. For `Cc1nc(-c2ccc(C(F)(F)F)cc2)sc1CNc1ccc(CCCC(=O)O)cc1` the same measures were 44% and less than 5.00.
